Screening results (PubChem BioAssay)
b-catenin transl = modulators of beta-catenin nuclear translocation. HeLa beta-catenin nuclear translocation, immunofluorescence imaging. nuclear translocation activity, % at 5 µM. 190,000 compounds, 0.3% hits. AID 1665;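 active = nuclear translocation activity above 50% at 5 µM, with a well cell count of 50 or more; inconclusive = wells under 50 cells across six images, flagged as toxic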;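 also: per-cell ratio of nuclear to cytoplasmic median beta-catenin stain intensity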
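Read-out: Nuclear/cytoplasmic beta-catenin signal ratio, % activation | Assay system: Human HeLa cell line | Times: 24 h compound exposure at 37°C, 5% CO2 | Signal: Fluorescence imaging of beta-catenin antibody stain plus DAPI | Dosing: 5 µM primary, 0.02–20 µM confirmation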
ROMK mod = modulators of human ROMK potassium channel. B-score at 10 µM. 130,000 compounds, 2% hits. Tet-inducible ROMK, thallium flux fluorescence; actives lie on both sides. P48048;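 active = signal ratio slope over the read window, or its plate-corrected B-score, at least 3 SD from the plate mean, either direction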;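 also: B-score of the F/F0 ratio slope over 7 to 12 s after thallium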
Target sequence (P48048 whole entry, looked up): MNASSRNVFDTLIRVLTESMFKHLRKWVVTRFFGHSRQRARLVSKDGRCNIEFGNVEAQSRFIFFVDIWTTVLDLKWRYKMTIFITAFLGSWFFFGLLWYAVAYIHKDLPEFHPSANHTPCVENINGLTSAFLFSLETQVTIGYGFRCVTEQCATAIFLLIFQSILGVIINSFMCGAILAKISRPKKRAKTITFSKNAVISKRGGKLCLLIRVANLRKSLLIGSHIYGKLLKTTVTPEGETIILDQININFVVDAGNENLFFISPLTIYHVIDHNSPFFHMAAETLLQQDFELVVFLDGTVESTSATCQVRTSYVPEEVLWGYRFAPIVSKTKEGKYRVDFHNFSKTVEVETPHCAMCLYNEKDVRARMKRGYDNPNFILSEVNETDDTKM
DTT redox prof = compounds producing H2O2 with reducing agent – biochemical, NIH compound library profiling, artefact control for MLSCN library redox annotation, primary screen. 200,000 compounds, 0.03% hits. activation, % at 10 µM. DTT-dependent redox cycling H2O2, phenol red/HRP absorbance; 100% = 100 µM peroxide control, 0% = buffer;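 active = activation of at least 50% relative to the plate's high and low controls in the primary single-dose screen; inactive = activation below 50%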;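 also: compound incubated with DTT at 0.8 mM final as the reducing agent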
KCC2 mod = KCC2 (human) Cl- transport modulation; Q9H2X9; KCC2 cells, thallium flux FluoZin-2 fluorescence; B-score of Tl+ flux slope (higher = more flux/activation; lower = inhibition) at 10 µM; 190,000 compounds, 2.2% hits;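 active = thallium flux slope and its plate-corrected score both differing from the plate sample mean at a set confidence after two filtering rounds, in either direction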;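 also: slope of fluorescence scaled to starting intensity during 10 to 20 s after thallium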
MT stabilizer = microtubule stabilizers in HeLa cells; HeLa tubulin immunostaining HCS, 24 h; share of cells brighter than vehicle mean+2SD; % tubulin-high responders, % at 10 µM; 200,000 compounds, 0.83% hits;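 active = plate Z-score above 3 for both tubulin-high and condensed-nucleus cell shares, with cell loss under 80%, at 10 µM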;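 also: anti alpha tubulin signal scored within the nucleus-defined area of each cell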
KCC2 sec1 = KCC2 (human) modulation, secondary assay; 3,700 compounds, 15% hits; shares compounds with KCC2 mod; normalised thallium flux (F/F0 slope) at 10 µM; HEK293-KCC2, thallium flux, FluoZin2 fluorescence; hits give high values;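 active = thallium flux slope above the same plate's solvent-only control mean plus 3 SD; inconclusive = the two replicate wells disagree; inactive = no significant difference from solvent-only control wells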
KCC2 bumet counter = thallium flux persisting under bumetanide in KCC2 cells, counter-screen secondary assay; shares compounds with KCC2 mod; HEK293-KCC2 + bumetanide/ouabain, thallium flux FluoZin2; hits give high values; normalized thallium flux at 10 µM; 3,700 compounds, 49% hits; AID 1714;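 active = thallium entry rate above the same plate's blocked-transporter control wells by more than 3 SD; inconclusive = the two repeat wells disagree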;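 also: raw slope of fluorescence over initial fluorescence between 10 and 20 s after thallium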
KCC2 secondary2 = confirmation of human KCC2 transport modulators | shares compounds with KCC2 mod | HEK293-KCC2, thallium flux FluoZin2 fluorescence; actives lie on both sides; F/F0 rise rate, 10–20 s post-thallium | normalized thallium flux at 10 µM | 3,700 compounds, 23% hits;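 active = thallium flux slope more than 3 SD above or below the plate's solvent-only control mean, mostly below; inconclusive = the two repeat wells disagreed; inactive = no significant shift from solvent-only controls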
HEK counter1 = acts in parental HEK cells, KCC2 counter-screen. shares compounds with KCC2 mod. HEK293 parental cells, thallium flux FluoZin2, ouabain; baseline-ratio fluorescence slope, 10–20 s after thallium. thallium flux rate (normalised fluorescence) at 10 µM. 3,700 compounds, 46% hits. AID 1716;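 active = thallium flux rate significantly above the same plate's solvent-only control wells, beyond their mean plus 3 SD; inconclusive = the two replicate wells gave conflicting results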
KCC2 ouabain = KCC2 (human) modulation, ouabain retest; shares compounds with KCC2 mod; HEK293-KCC2, thallium flux FluoZin2 fluorescence; bidirectional: low = inhibitor, high = activator; raw Tl+ flux slope (below DMSO = inhibition, above = activation) at 10 µM; 3,700 compounds, 48% hits; AID 1717;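 active = thallium flux slope beyond 3 SD from same-plate DMSO control mean in most replicates, usually higher, sometimes lower; inconclusive = repeat tests gave conflicting results; inactive = no significant difference from controls in most replicates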;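 also: slope of initial-normalized fluorescence between seconds 10 and 20 after thallium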
HEK counter2 = parental HEK flux effect, counter-screen 2; shares compounds with KCC2 mod; HEK293 parental, thallium flux FluoZin-2 fluorescence slope; thallium flux slope at 10 µM; 3,700 compounds, 33% hits; AID 1718;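 active = thallium flux slope above the same plate's solvent-control mean plus 3 SD in both duplicate wells; inconclusive = duplicate wells that disagreed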;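 also: run without ouabain in cells lacking the KCC2 cotransporter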
Large screens that a line does not name were inactive (follow-up assays come after a bar, where shown). In the library only some 3.7% were active in any assay of this set; here they are far more common.

Cc1cc(C)c(CN2CCC(CO)(CCOc3ccccc3)CC2)cc1C	none (no result: KCC2 mod)
O=C(CNC(=O)c1cccs1)NC1=NCCS1	KCC2 mod 2.86 (no result: ROMK mod) | KCC2 sec1 inactive | KCC2 bumet counter inactive | KCC2 secondary2 inactive | HEK counter1 inactive | KCC2 ouabain inactive | HEK counter2 inactive
Cc1ccc(C(=O)NN2C(=O)/C(=C/c3cn(C)c4ccccc34)SC2=S)cc1	KCC2 mod -3.7 | KCC2 sec1 0.0046 | KCC2 bumet counter inactive | KCC2 secondary2 0.026 | HEK counter1 0.0051 | KCC2 ouabain 0.025 | HEK counter2 inactive
COc1cc(NC(=O)Cn2nc(C(F)(F)F)c(Br)c2C)cc([N+](=O)[O-])c1	none (no result: ROMK mod)
Cc1ccc(S(=O)(=O)c2nc(C)oc2NCc2ccccc2)cc1	none (no result: ROMK mod, KCC2 mod) | KCC2 sec1 inactive | KCC2 bumet counter inactive | KCC2 secondary2 inactive | HEK counter1 inactive | KCC2 ouabain inconclusive | HEK counter2 inactive
COc1ccc(CN(C(=O)c2cc3ccccc3oc2=O)C2CCCC2)cc1	KCC2 mod -5.1 | KCC2 sec1 inactive | KCC2 bumet counter inactive | KCC2 secondary2 inactive | HEK counter1 inconclusive | KCC2 ouabain inconclusive | HEK counter2 inactive
FC(F)(Cl)c1nnc2ccc(Sc3ccccn3)nn12	none
O=C(NCCOCc1ccccc1)C(c1ccccc1)c1ccccc1	none
Cc1ccc(C)n1-c1ccc(C(=O)NN)s1	none
Clc1ccccc1CSC1=NCCCN1	none (no result: KCC2 mod) | KCC2 sec1 inactive | KCC2 bumet counter inactive | KCC2 secondary2 inactive | HEK counter1 inactive | KCC2 ouabain inactive | HEK counter2 inactive
O=C(c1ccccc1)N1CCN(c2ccc([N+](=O)[O-])c(NCC3CCCO3)c2)CC1 (configuration not stated)	none
Cc1cc(C)nc(N2CCCC(C(=O)NC(C)CCc3ccco3)C2)n1 (configuration not stated)	none (no result: KCC2 mod) | KCC2 sec1 inactive | KCC2 bumet counter inactive | KCC2 secondary2 inactive | HEK counter1 inactive | KCC2 ouabain inactive | HEK counter2 inactive
Cc1ccc(N2C(=O)C(Cc3ccc(O)cc3)NC2=S)cc1C (configuration not stated)	KCC2 mod -3.88 | KCC2 sec1 inactive | KCC2 bumet counter inactive | KCC2 secondary2 inactive | HEK counter1 inactive | KCC2 ouabain inactive | HEK counter2 inactive
COc1ccccc1NC(=O)Nc1nc(C(C)(C)C)cs1	none
CC(C)CCn1c(=S)[nH]c2ncccc2c1=O	KCC2 mod 50.6 (no result: ROMK mod) | KCC2 sec1 0.0116 | KCC2 bumet counter 0.08 | KCC2 secondary2 0.0755 | HEK counter1 0.0666 | KCC2 ouabain 0.0727 | HEK counter2 0.0593
Cc1cccc(NC(=S)NNC(=O)c2ccccc2OC(F)F)c1	KCC2 mod 13 | KCC2 sec1 inactive | KCC2 bumet counter 0.026 | KCC2 secondary2 inactive | HEK counter1 0.012 | KCC2 ouabain inconclusive | HEK counter2 0.011
CC(=O)c1c(C)nc(-c2ccc(Cl)cc2)nc1N=CN(C)C	none (no result: KCC2 mod) | KCC2 sec1 inactive | KCC2 bumet counter inactive | KCC2 secondary2 inactive | HEK counter1 inactive | KCC2 ouabain inactive | HEK counter2 inactive
S=C(NCC1CCCO1)N1CCN(Cc2ccccc2)CC1 (configuration not stated)	none
O=c1cc(CCl)[nH]c2nc3ccccc3n12	none (no result: ROMK mod, DTT redox prof, KCC2 mod, MT stabilizer)
Cc1cc(C)n2nc(Sc3ncccc3[N+](=O)[O-])nc2n1	none (no result: ROMK mod, DTT redox prof, MT stabilizer)
CCOc1ccc(S(=O)(=O)n2cc(F)c(=O)[nH]c2=O)cc1	none
CC1=NN(c2ccccc2)C(=O)/C1=C/N(C)C	none (no result: ROMK mod, DTT redox prof, MT stabilizer)
COc1cc(C(=O)NNC(=S)NC(=O)c2ccc(F)cc2)cc(OC)c1OC	KCC2 mod 6.5 (no result: DTT redox prof, MT stabilizer) | KCC2 sec1 inactive | KCC2 bumet counter 0.015 | KCC2 secondary2 inactive | HEK counter1 0.014 | KCC2 ouabain inconclusive | HEK counter2 inactive
CCN(CC)S(=O)(=O)c1cc(NC(=O)C(=O)c2c(-c3ccccc3)cc3ccccn23)ccc1C	none (no result: ROMK mod)
COC(=O)c1ccc(CN2CCC(CO)(Cc3ccccc3Cl)CC2)cc1	none (no result: ROMK mod)
CC(=O)Oc1ccc2c(=O)c(/C=N/c3cc(=O)[nH]c(=S)[nH]3)coc2c1	none (no result: ROMK mod, DTT redox prof, MT stabilizer)
CCSc1nnc(NC(=O)c2ccc3ccccc3n2)s1	KCC2 mod 36 (no result: ROMK mod) | KCC2 sec1 0.032 | KCC2 bumet counter 0.12 | KCC2 secondary2 inactive | HEK counter1 0.088 | KCC2 ouabain 0.072 | HEK counter2 0.018
Cc1ccc2c(Cl)cc(Cl)c(OCC(=O)Nc3ccc(C)c(S(=O)(=O)N(C)C)c3)c2n1	KCC2 mod 4.59 (no result: ROMK mod) | KCC2 sec1 inactive | KCC2 bumet counter 0.0168 | KCC2 secondary2 inactive | HEK counter1 0.0157 | KCC2 ouabain 0.0244 | HEK counter2 inactive
COCCn1c(N2CCN(c3ccc(OC)cc3)CC2)nc2c1c(=O)n(C)c(=O)n2C	none (no result: KCC2 mod) | KCC2 sec1 inactive | KCC2 bumet counter inactive | KCC2 secondary2 inactive | HEK counter1 inactive | KCC2 ouabain inactive | HEK counter2 inactive
O=C1N(Cc2ccc(F)cc2)CCN1c1ccc(F)cc1	KCC2 mod -3.3 | KCC2 sec1 inactive | KCC2 bumet counter inconclusive | KCC2 secondary2 inactive | HEK counter1 0.011 | KCC2 ouabain inconclusive | HEK counter2 inactive
CN(CCC#N)C(=O)CSc1ncnc2sc(-c3ccccc3)cc12	none (no result: ROMK mod)
CCOC(=O)c1c(NC(=S)Nc2ccc(OC)cc2)sc2c1CCCCC2	KCC2 mod 4.66 | KCC2 sec1 inactive | KCC2 bumet counter 0.0107 | KCC2 secondary2 inactive | HEK counter1 0.0119 | KCC2 ouabain inactive | HEK counter2 inactive
CCOc1ccc(C(=O)Nc2ccc3c(c2)OCCO3)cc1OC	none (no result: ROMK mod)
Cc1cc(NC(=O)c2ccc(S(=O)(=O)N3CCOCC3)cc2)nc2c1c(=O)oc1ccccc12	none (no result: KCC2 mod)
CCSc1nc2c(c(=O)[nH]c(=O)n2C)n1C/C=C(/C)Cl	KCC2 mod 7.02 | KCC2 sec1 inactive | KCC2 bumet counter inactive | KCC2 secondary2 inactive | HEK counter1 inactive | KCC2 ouabain inactive | HEK counter2 inactive
